Rows were chosen to be rich in hits. Some 1.6% of all compounds tested hit in one or more screens of this group.
Scp1 inh = Scp-1 (human) phosphatase inhibition; Q9GZU7; Recombinant Scp1, phosphopeptide, malachite green phosphate absorbance; inhibition, % at 20 µM; hit rate 0.88% among 340,000; AID 493091;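 active = inhibition above about 50% at 20 µM, limit read from the data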
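Test system: SCP-1 phosphatase catalytic domain, residues 76-261 | Compound dosing: One concentration, 20 µM, with 1.0% DMSO | Schedule: 45 min room-temperature reaction, 5 min colour, 30 min stabiliser | Detection: Absorbance at 630 nm | Read-out basis: % inhibition of SCP-1 phosphate liberation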
DNMT1 inh = blocks human DNA methyltransferase DNMT1; DNMT1 molecular beacon, Hinp1I cleavage, fluorescence; inhibition (reported as % activation of signal), % at 10 µM; hit rate 0.83% among 360,000; AID 588458; in the data active = inhibition above about 50%
LMPTP block = blocks human LMPTP phosphatase; P24666; recombinant LMPTP-A, OMFP fluorogenic substrate, fluorescence intensity; inhibition, % at 20 µM; hit rate 0.22% among 360,000; AID 651560;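 active = compounds that cut the enzyme signal by at least half of the control window in the single-dose screen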
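Assay system: LMPTP-A enzyme. Input: 0.625 nM LMPTP-A final. Probe or stimulus: 400 µM OMFP. Compound dosing: single 20 µM dose. Schedule: 50 min dark incubation at room temperature. Detection: fluorescence intensity of OMFP turnover product. Read-out: percent inhibition versus substrate-only and uninhibited controls. Benchmarks: no-enzyme low control, uninhibited high control.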
STEP inh = blocks human striatal-enriched tyrosine phosphatase | P54829 | recombinant STEP, OMFP fluorogenic substrate, fluorescence | inhibition, % at 20 µM | hit rate 0.25% among 360,000 | AID 588621;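 active = inhibition at 20 µM, scaled per plate between control wells, above about 37%, limit read from the data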
Target sequence (P54829 whole entry, looked up): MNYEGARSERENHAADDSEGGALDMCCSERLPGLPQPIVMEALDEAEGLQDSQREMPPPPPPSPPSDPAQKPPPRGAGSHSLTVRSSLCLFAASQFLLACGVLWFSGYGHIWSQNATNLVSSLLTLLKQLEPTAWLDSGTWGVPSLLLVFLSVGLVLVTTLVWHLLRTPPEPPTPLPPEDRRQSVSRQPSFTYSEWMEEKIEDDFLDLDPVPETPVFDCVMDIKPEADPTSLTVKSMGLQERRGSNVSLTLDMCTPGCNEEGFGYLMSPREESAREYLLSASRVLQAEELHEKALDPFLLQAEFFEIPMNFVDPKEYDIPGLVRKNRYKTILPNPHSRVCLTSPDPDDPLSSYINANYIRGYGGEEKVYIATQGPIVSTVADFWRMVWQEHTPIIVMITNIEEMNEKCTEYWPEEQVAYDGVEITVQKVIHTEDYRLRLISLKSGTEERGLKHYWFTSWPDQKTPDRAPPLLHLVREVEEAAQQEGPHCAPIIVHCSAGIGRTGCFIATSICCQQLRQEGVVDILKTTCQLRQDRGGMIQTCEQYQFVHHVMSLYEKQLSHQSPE
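Also added – OMFP at 25 µM · Test system – STEP tyrosine phosphatase · Technique – FITC-channel fluorescence of OMFP product · Schedule – 20 min at room temperature, dark · Evaluation – control-normalized % inhibition with plate pattern correction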
SUMO1-SIM PPI = modulators of human SUMO1-mediated protein-protein interactions; P63165; SUMO1 binding to a labelled peptide, TR-FRET, 1 h; inhibition, % at 20 µM; hit rate 0.33% among 360,000; in the data active = inhibition above about 37%
Target sequence (P63165 whole entry, looked up): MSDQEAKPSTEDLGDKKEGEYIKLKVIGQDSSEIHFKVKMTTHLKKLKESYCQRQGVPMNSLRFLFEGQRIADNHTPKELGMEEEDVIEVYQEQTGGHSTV
CFTR F508del cor = correctors of CFTR F508del function in bronchial epithelial cells; hit rate 0.36% among 350,000; CFBE cells, YFP halide quenching; stimulated with forskolin plus potentiator P3; % fluorescence drop versus neutral controls; activity (quench increase), % at 7.58 µM;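 active = mean added fluorescence quench of at least 8% versus neutral control, with both replicates also reaching 8%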;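 note: cells transiently co-express mutant CFTR-F508del with the halide-sensitive YFP; corrector assay measuring rescue of mutant channel to the surface after 24 h compound exposure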
Scp-1 conf = Scp-1 (human) inhibition, single-dose confirmed; shares compounds with Scp1 inh; recombinant SCP-1 catalytic domain, phosphate release, malachite green absorbance; inhibition, % at 20 µM; hit rate 61% among 2,500; AID 540281
MG interference = colorimetric interference in Scp-1 counter-screen. shares compounds with Scp1 inh. Colorimetric interference counterscreen, malachite green absorbance 630 nm. apparent inhibition (interference), % at 20 µM. 2,500 tested, under 10 active. AID 540313;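 note: compounds added after enzyme reaction finished so only phosphate colour detection is probed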
Scp-1 Tm shift = validation of human Scp-1 inhibitors by thermal shift binding | shares compounds with Scp1 inh | Recombinant SCP1, Sypro Orange thermal shift Tm | thermal shift relative to vanadate control, % at 40 µM | hit rate 25% among 1,500;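 active = substances whose mean melting-temperature shift, as a percentage of the reference inhibitor's shift, reaches about 5.3%, limit read from the data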
A number is an active result; – = inactive; · = no result given.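 Rule for the calls, unless noted: active = inhibition of at least 30% at 20 µM; inactive = the rest.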

SMILES	Scp1 inh	DNMT1 inh	LMPTP block	STEP inh	SUMO1-SIM PPI	CFTR F508del cor	Scp-1 conf	MG interference	others
C[C@H](CO)N1C[C@H](C)[C@@H](CN(C)Cc2ccccc2)Oc2ncc(-c3ccccc3)cc2C1=O	·	·	·	·	·	–	·	·
COC(=O)c1sc(NC(=O)c2ccncc2)nc1C	–	–	–	–	–	–	·	·
CC(=O)Nc1nc2c(ccc3ccccc32)s1	72	–	–	–	–	–	–	–
Cc1ccc(S(=O)(=O)N(C)C[C@@H]2Oc3ccc(NS(=O)(=O)c4ccccc4)cc3CC(=O)N([C@@H](C)CO)C[C@H]2C)cc1	50	–	–	–	–	–	–	–
Cc1c(NC(=O)CC2NC(=O)NC2=O)c(=O)n(-c2ccccc2)n1C (stereo unspecified)	·	·	·	·	·	·	–	–
Cc1cc(C)c2c(n1)SCC(=O)N2CC(=O)Nc1c(C)cccc1C	52	–	–	–	–	–	–	–
CCNC(=O)Nc1ccc2c(c1)C(=O)N(C)[C@H]1CC[C@H](CC(=O)Nc3cccc(F)c3)O[C@@H]1CO2	·	·	·	·	·	–	·	·
C[C@H](CO)N1C[C@H](C)[C@@H](CN(C)Cc2ccc(-c3ccccc3)cc2)Oc2c(NS(=O)(=O)c3ccccc3)cccc2C1=O	62	–	–	–	–	–	–	–
Cc1nn(Cc2ccccc2Cl)c(C)c1NC(=O)c1noc2c1CCCCC2	–	–	–	–	–	·	·	·
O=C(C1CCC1)N1CCCCN2[C@H](CO)[C@@H](c3ccc(C#CC4CCCC4)cc3)[C@H]2C1	·	·	·	·	·	–	·	·
NS(=O)(=O)c1ccc(N=Nc2ccc(O)c3ncccc23)cc1	–	–	–	–	–	–	·	·
CCn1c(=O)c(=O)[nH]c2cc(C(=O)NCc3ccc(F)cc3)ccc21	–	–	–	–	–	–	–	–
CCn1c(=O)cc(OCC(=O)NCc2ccco2)c2ccccc21	57.5	–	–	–	–	·	–	–
C[C@@H]1CN([C@@H](C)CO)S(=O)(=O)c2ccc(C#Cc3ccc(F)cc3)cc2O[C@H]1CN(C)C(=O)CN(C)C	·	·	·	·	·	–	·	·
CNC(=O)C[C@H]1CC[C@H]2[C@@H](COc3ccc(NC(=O)Nc4ccccc4OC)cc3C(=O)N2C)O1	·	·	·	·	·	–	·	·
CN1C(=O)c2cc(NC(=O)Nc3cccc(Cl)c3)ccc2OC[C@@H]2O[C@@H](CC(=O)NCCc3ccncc3)CC[C@H]21	·	·	·	·	·	–	·	·
C[C@@H]1CN([C@H](C)CO)C(=O)Cc2cc(NC(=O)C3CCCCC3)ccc2O[C@@H]1CN(C)C(=O)Nc1ccc(C(F)(F)F)cc1	·	·	·	·	·	–	·	·
CCCCOC(=O)c1cc(-c2ccc(/C=N/n3cnnc3)o2)ccc1Cl	91	–	–	–	–	·	–	–
O=C(Cn1nnc(-c2ccccc2)n1)NNC(=O)c1ccccc1	–	–	–	–	–	–	·	·
Cc1cnn(-c2cc(N/N=C/c3ccccc3)ncn2)c1	–	–	–	–	–	–	·	·
CCOCc1cnc(C)nc1NCC(=O)c1c(C)n(C)c2ccc(OC)cc12	50.6	–	–	–	–	·	–	–
COc1ccc(CCn2c(Br)nc3c2c(=O)[nH]c(=O)n3C)cc1	–	–	–	–	–	·	·	·
O=C(C[C@@H]1C[C@H]2c3cc(NC(=O)CC4CC4)ccc3O[C@H]2[C@H](CO)O1)NCc1ccncc1	·	·	·	·	·	–	·	·
CCn1c(SCC(=O)N/N=C/C(C)=C\c2ccco2)nnc1-c1ccccc1	76	–	–	–	–	–	60	–	Scp-1 Tm shift=–
C[C@@H]1CN([C@@H](C)CO)C(=O)c2cc(C#CCN(C)C)cnc2O[C@@H]1CN(C)C(=O)Nc1cc(F)ccc1F	·	·	·	·	·	–	·	·
SMILES	Scp1 inh	DNMT1 inh	LMPTP block	STEP inh	SUMO1-SIM PPI	CFTR F508del cor	Scp-1 conf	MG interference	others
COc1ccccc1NC(=O)C(=N\O)/C(C)=N/O	75.2	–	–	–	–	·	30.2	–	Scp-1 Tm shift=–
Cc1cc(C)cc(C(=O)NC(CC(N)=O)c2ccc(N3CCC(Cc4ccccc4)CC3)c([N+](=O)[O-])c2)c1 (stereo unspecified)	–	–	–	–	–	–	·	·
COc1ccc(-n2c(Cc3cccn3C)nnc2SCC(=O)Nc2cccc(OC)c2)cc1	–	–	–	–	–	–	·	·
COc1cc2cnc(-c3ccccc3)c(-c3cc(OC)c(OC)c(OC)c3)c2cc1OC	61.3	–	–	–	–	–	37.1	–	Scp-1 Tm shift=–
COc1ccc(S(=O)(=O)N2CCN(C(=O)c3ccc([N+](=O)[O-])o3)CC2)cc1	50.9	–	–	–	–	–	42.1	–	Scp-1 Tm shift=–
CC(=O)Nc1ncc2c(n1)CC(c1ccco1)CC2=O (stereo unspecified)	–	–	–	–	–	·	·	·
C/C(N)=C(/C#N)C(=O)COC(=O)CNC(=O)c1ccc(Cl)cc1Cl	–	–	–	–	–	–	·	·
O=C(NNC(=O)c1ccncc1)Nc1ccccc1	–	–	–	–	–	–	·	·
N#Cc1sc2nc(C3CC3)cc(-c3ccccc3)c2c1N	–	–	–	–	–	·	·	·
CCN1/C(=C\C(C)=O)Sc2ccc(OC)cc21	96	–	–	–	–	·	–	–
COCCOC(=O)c1cc(C(=O)c2cc(Cl)ccc2O)coc1=N	55	–	–	–	–	–	–	–
CCN(CC)C(=O)c1ccc2c(=O)n(Cc3ccc4c(c3)OCO4)c(=S)[nH]c2c1	–	–	–	–	–	–	·	·
Cc1ccc(-c2csc(NCCn3c(C(F)(F)F)nc4ccccc43)n2)cc1	59	–	–	–	–	–	–	–
O=C(O)CC(NC(=O)OCc1ccccc1)c1ccccc1 (stereo unspecified)	73	–	–	–	–	·	–	–
O=C(Nc1nc(-c2ccccc2)cs1)C1CCCN(S(=O)(=O)c2cccc([N+](=O)[O-])c2)C1 (stereo unspecified)	–	–	–	–	–	·	·	·
C=CCn1c(SCC(=O)N(CC)C2CCS(=O)(=O)C2)nc2ccccc2c1=O (stereo unspecified)	–	–	–	–	–	–	·	·

Screens as filed in PubChem.
